Data set [1] is described as follows: Stability in rat liver lysosomal homogenate assessed as drug degradation at 50 uM and measured upto 24 hrs by HPLC-MS analysis. The format is ADME, subcellular, Lysosome. The note with it: tissue homogenate. Put shortly: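 Conjugates incubated in rat liver lysosomal homogenate. Reaction mixtures sampled at 5 min, 1 h, 2 h, 4 h, 8 h and 24 h and analysed by HPLC-MS (chromatograms and mass spectra) to identify intact conjugate, fragments and cleavage sites.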

The subject of the next data set is HepG2. As to the kind of experiment: Cytostatic activity against human HepG2 cells assessed as reduction in cell viability incubated for 24 hrs by MTT assay. The format is functional, cell-based. The note with it: HepG2, 24 h. Put shortly:
(§1)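 MTT viability assay after 24 h exposure of MonoMac6 human monocytic cells or HepG2 human hepatocellular carcinoma cells. Top concentration 200 μM. IC50 taken from dose-response curves as the concentration reducing viability to 50% of maximal.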

Data set [2] can be described thus: Stability of the compound in DMSO at 4 degree C at 2 mM up to 3 weeks by reverse phase HPLC analysis. The class given is physicochemical. To be noted: 504 h, 2000 µM. The gist of the method:
(§2)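 Stability followed by analytical RP-HPLC and mass spectrometry under assay conditions: in DMSO at 4 °C over 3 weeks, in serum-free RPMI-1640 at 37 °C over 1 week, and in complete RPMI-1640 at 37 °C over 1 day.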

The test system of data set [3] is Mycobacterium tuberculosis. As to the kind of experiment: Antimycobacterial activity against Mycobacterium tuberculosis H37Rv ATCC 27294 assessed as reduction in bacterial growth after 21 days by serial dilution method. The class given is functional. The note with it: H37Rv ATCC 27294, 504 h, time 21 day. Put shortly:
(§3)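 Broth MIC in Sula semisynthetic medium, pH 6.5; 4-week incubation, with 21-day values […] where indicated. Drug-free inoculated bacteria served as growth control. MIC also expressed as drug content (µg/mL) = MIC (µM) × average SAL molar mass × number of SAL per conjugate / 1000.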

Data set [4] is described as follows: Selectivity index, ratio of IC50 for cytostatic activity against human HepG2 cells to MIC for antimycobacterial activity against Mycobacterium tuberculosis H37Rv ATCC 27294. The format is toxicity, cell-based. To be noted: read-out: Selectivity Index. Put shortly: (§4)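 MTT assay on MonoMac6 or HepG2 cells after 24 h exposure, top concentration 200 µM. SI = IC50 (µM)/MIC (µM) against H37Rv from the 4-week Sula medium assay.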

Data set [5] can be described thus: Cytotoxicity against mouse bone marrow derived macrophages assessed as reduction in cell viability incubated for 48 hrs by MTT assay. The class given is toxicity, cell-based, Macrophage. Put shortly:
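Murine bone marrow-derived macrophages exposed for 48 h, viability by MTT. Highest concentration tested 100 µM. IC50 taken from dose-response curves.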
Background: Formazan colour is commonly taken as a measure of viable cells.

A short description of data set [6]: Retention time of the compound by RP-HPLC analysis. The class given is physicochemical. Put shortly:
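Analytical RP-HPLC on a C18 column (5 μm, 100 Å, 4.6 × 150 mm). Eluent A 0.1% TFA in water, eluent B 0.1% TFA in acetonitrile-water 80:20. Gradient 0% B for 5 min, to 60% B at 15 min, to 100% B at 25 min. Flow 1 mL/min, detection at 220 nm.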

Data set [7] relates to Mycobacterium tuberculosis. As to the kind of experiment: […] antimycobacterial activity against Mycobacterium tuberculosis H37Rv ATCC 27294 infected in human MONO-MAC-6 cells assessed as reduction in colony forming unit at 250 uM for 6 days by colony counting based analysis. To be noted: time 6.0 day. The class given is functional, organism-based. Put shortly: (§5)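 MonoMac6 monolayers infected with H37Rv, then treated with compound at 125 or 250 µM for 3 days. Treatment repeated with fresh compound solution for another 3 days. Intracellular bacteria quantified as CFU against untreated infected cells.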

Data set [8] is described as follows: Selectivity index, ratio of IC50 for cytostatic activity against human MONO-MAC-6 cells to MIC for antimycobacterial activity against Mycobacterium tuberculosis H37Rv ATCC 27294. The class given is toxicity, cell-based. The note with it: read-out: Selectivity Index. Put shortly:
as §4

The subject of data set [9] is Mycobacteroides abscessus. As to the kind of experiment: Antimycobacterial activity against Mycobacterium abscessus ATCC 19977 assessed as reduction in colony forming unit after 7 days by serial dilution method. The format is functional, organism-based. To be noted: time 7.0 day. The gist of the method:
(§6)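 MIC determined in Sula semisynthetic medium, pH 6.5, 1 week incubation. Growth inhibition confirmed by plating on Löwenstein-Jensen solid medium and counting CFU. Bacteria inoculated without drug served as growth control.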

The nature of data set [10]: Stability of the compound in serum free RPMI-1640 medium containing 2% DMSO at 1 mg/ml after 1 week by reverse phase HPLC analysis. To be noted: time 1.0 weeks. The gist of the method: as §2
The nature of data set [11]: Stability of the compound in complete RPMI-1640 medium containing 2% DMSO at 1 mg/ml after 24 hrs by reverse phase HPLC analysis. The gist of the method: as §2
The subject of data set [12] is Mycobacterium tuberculosis. As to the kind of experiment: […] antimycobacterial activity against Mycobacterium tuberculosis H37Rv ATCC 27294 infected in human MONO-MAC-6 cells assessed as reduction in colony forming unit at 125 uM for 6 days by colony counting based analysis. The note with it: time 6.0 day. The format is functional, organism-based. The gist of the method:
as §5

Data set [13] concerns Mycobacterium tuberculosis. The data set is described as follows: Antimycobacterial activity against Mycobacterium tuberculosis H37Rv ATCC 27294 assessed as reduction in colony forming unit after 28 days by serial dilution method. The class given is functional, organism-based. The note with it: time 28.0 day. The gist of the method:
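After the 4-week MIC incubation in Sula semisynthetic medium (pH 6.5), growth inhibition confirmed by plating on Löwenstein-Jensen solid medium and counting colony forming units.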

The subject of data set [14] is Mycobacteroides abscessus. The data set is described as follows: Antimycobacterial activity against Mycobacterium abscessus ATCC 19977 assessed as reduction in bacterial growth after 7 days by serial dilution method. The class given is functional. The note with it: ATCC 19977, 168 h, time 7 day. Put shortly:
as §6

Data set [15] can be described thus: Selectivity index, ratio of IC50 for cytotoxicity against mouse bone marrow derived macrophages to MIC for antimycobacterial activity against Mycobacterium tuberculosis H37Rv ATCC 27294. To be noted: read-out: Selectivity Index. The class given is toxicity. Put shortly: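 Murine bone marrow-derived macrophages exposed for 48 h, top concentration 100 µM. Viability read by MTT and IC50 taken from dose-response curves. SI = IC50/MIC against H37Rv.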

The subject of another data set is MONO-MAC-6. As to the kind of experiment: Cytostatic activity against human MONO-MAC-6 cells assessed as reduction in cell viability incubated for 24 hrs by MTT assay. The class given is functional, cell-based. To be noted: MONO-MAC-6, 24 h. Put shortly:
as §1

A short description of data set [16]: Stability of the compound in Sula's semisynthetic medium containing 10% DMSO assessed as free salicylanilide formation at pH 6.5 at 2 mg/ml after 4 weeks at 37 degree C by reverse phase HPLC analysis. The gist of the method:
(§7)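 Conjugate incubated in Sula semisynthetic medium (pH 6.5) at 37 °C for 4 weeks. Decomposition to free salicylanilide and 2-hydroxyacetyl-tuftsin derivative followed by analytical RP-HPLC and mass spectrometry.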

For data set [17], the system named is Mycobacterium tuberculosis. The data set is described as follows: Antimycobacterial activity against Mycobacterium tuberculosis H37Rv ATCC 27294 assessed as reduction in bacterial growth after 28 days by serial dilution method. The class given is functional. The note with it: H37Rv ATCC 27294, 672 h, time 28 day. Put shortly:
as §3

A short description of data set [18]: Stability of the compound in Sula's semisynthetic medium containing 10% DMSO assessed as 2-hydroxyacetyl-tuftsin derivative formation at pH 6.5 at 2 mg/ml after 4 weeks at 37 degree C by reverse phase HPLC analysis. The gist of the method:
as §7

Converted amounts (≈) assume the structure as drawn. The source made the active and inactive calls. The calls are words filed in the database; no cut-off is given here. *1 amine or outer side, *2 acyl side, *3 side chain or, on linkers, in order; H or OH if unused. Where a SMILES comes first, the peptide text is derived from it. [ ]: non-standard residue; d: D form. The star is where a group is joined. X1 = C/C(=N\OCC(=O)[*:2])c1ccc(N[*:1])cc1; Benzoyl(5-Br-2-OH) = O=C(c1cc(Br)ccc1O)*; Decanoyl = CCCCCCCCCC(=O)*

With `CCCCCCCCCC(=O)NCCCC[C@H](NC(=O)[C@@H]1CCCN1C(=O)[C@H](CCCCN)NC(=O)[C@@H](NC(=O)CO/N=C(\C)c1ccc(NC(=O)c2cc(Br)ccc2O)cc1)[C@@H](C)O)C(=O)NCC(=O)N[C@H](C(=O)N[C@@H](CCCCN)C(=O)N1CCC[C@H]1C(=O)N[C@@H](CCCCN)C(=O)NCC(=O)N[C@H](C(=O)N[C@@H](CCCCN)C(=O)N1CCC[C@H]1C(=O)N[C@@H](CCCCN)C(=O)NCC(=O)N[C@H](C(=O)N[C@@H](CCCCN)C(=O)N1CCC[C@H]1C(=O)N[C@@H](CCCCN)C(=O)NCC(N)=O)[C@@H](C)O)[C@@H](C)O)[C@@H](C)O` ({Benzoyl(5-Br-2-OH)}-[X1]TKPK(Decanoyl)GTKPKGTKPKGTKPKG-NH2), the Stability result in data set [1] is “Unstable”; in [2], “Stable”; in data set [10], “Stable”; in data set [11], “Stable”. In addition, the concentration for half-maximal inhibition (IC50) with HepG2 stood at 113 µM; in the data set on MONO-MAC-6 it was 24.9 µM. For the same compound, the MIC in [3] and in [14] was 76.7 µM (≈ 200 µg/mL) in each case. The values for the selectivity ratio in data set [4], in [8] and in data set [15] were 1.5, 0.3 and 0.9, respectively. Besides, the IC50 at 48 h in [5] is 71.9 µM. In data set [6], this compound gave a Retention_time of 16.4 min. The outcome in data set [7], in [9], in [12] and in [13] was Active.

In the case of `C/C(=N\OCC(=O)N[C@H](C(=O)N[C@@H](CCCCN)C(=O)N1CCC[C@H]1C(=O)N[C@@H](CCCCN)C(=O)NCC(=O)N[C@H](C(=O)N[C@@H](CCCCN)C(=O)N1CCC[C@H]1C(=O)N[C@@H](CCCCN)C(=O)NCC(=O)N[C@H](C(=O)N[C@@H](CCCCN)C(=O)N1CCC[C@H]1C(=O)N[C@@H](CCCCN)C(=O)NCC(=O)N[C@H](C(=O)N[C@@H](CCCCN)C(=O)N1CCC[C@H]1C(=O)N[C@@H](CCCCN)C(=O)NCC(N)=O)[C@@H](C)O)[C@@H](C)O)[C@@H](C)O)[C@@H](C)O)c1ccc(NC(=O)c2cc(Br)ccc2O)cc1` ({Benzoyl(5-Br-2-OH)}-[X1]TKPKGTKPKGTKPKGTKPKG-NH2), the Stability result in data set [1] is recorded as “Unstable”; in data set [2], “Stable”; in data set [16], “Stable”; in [10] it was “Stable”; in data set [11], “Stable”; in data set [18] it was “Stable”. In addition, the IC50 with HepG2 is 81.9 µM; in the data set on MONO-MAC-6, more than 200 µM. Further, the selectivity ratio in data set [4] was 1; in data set [8], more than 2.5; in [15], 1.2. Moreover, the IC50 at 48 h in [5] was more than 100 µM. Moreover, in data set [6], the Retention_time was determined as 14.3 min. Moreover, the result in data set [7], in data set [9], in data set [12] and in [13] was Active. In addition, the MIC amounted to 81.5 µM (≈ 200 µg/mL) in data set [17] and 40.8 µM (≈ 100 µg/mL) in data set [14].

What is called IC50 is the concentration at which inhibition is half-maximal. The term MIC denotes the lowest concentration found to suppress growth.

Values taken from ChEMBL document CHEMBL5252539, “In vitro biological evaluation of new antimycobacterial salicylanilide-tuftsin conjugates” (Eur J Med Chem, 2017).
